This is an account of results in the M2OR odorant receptor database.

The structures appear in SMILES notation.

Common to all, as to details: stereoisomer not certain
One test concerns the target T1, OR5K1 (Homo sapiens) (UniProt Q8NHB7).
T1 sequence (whole entry): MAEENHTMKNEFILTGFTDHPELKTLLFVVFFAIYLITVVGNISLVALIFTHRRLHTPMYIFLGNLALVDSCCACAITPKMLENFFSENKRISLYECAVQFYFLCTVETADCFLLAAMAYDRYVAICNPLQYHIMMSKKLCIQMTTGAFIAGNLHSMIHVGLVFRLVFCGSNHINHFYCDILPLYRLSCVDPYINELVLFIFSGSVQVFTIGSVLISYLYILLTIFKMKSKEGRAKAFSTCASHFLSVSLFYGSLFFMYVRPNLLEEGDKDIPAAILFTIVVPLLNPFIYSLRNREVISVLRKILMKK
A digest of the protocol: (§1)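 Values were gathered from published papers (main text and supplementary material), with extra details requested from the original authors when needed, and checked for typos and inconsistencies. Each receptor–molecule pair is called responsive (active) if the original authors judged the measured signal statistically different from baseline, and non-responsive (inactive) otherwise. Assay methods varied by source, often transient mammalian cell-line luciferase assays. Recorded details include cell line, G-protein, co-transfected protein and tags.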

Another test concerns the target OR5I1 (Homo sapiens) (UniProt Q13606). A digest of the protocol:
as §1

For a further test, the target named is OR5J2 (Homo sapiens) (UniProt Q8NH18). A digest of the protocol:
as §1

The next test addresses OR5K2 (Homo sapiens) (UniProt Q8NHB8). A digest of the protocol: as §1
For the next test, the system named is OR5K2 L197M. A digest of the protocol:
as §1

In a further test the target is OR5K3 (Homo sapiens) (UniProt A6NET4). A digest of the protocol:
as §1

In another test the target is OR5K4 (Homo sapiens) (UniProt A6NMS3). A digest of the protocol:
as §1

For another test, the target named is OR5L1 (Homo sapiens) (UniProt Q8NGL2). A digest of the protocol: as §1
Chain of OR5L1 (Homo sapiens) (Q8NGL2 whole entry): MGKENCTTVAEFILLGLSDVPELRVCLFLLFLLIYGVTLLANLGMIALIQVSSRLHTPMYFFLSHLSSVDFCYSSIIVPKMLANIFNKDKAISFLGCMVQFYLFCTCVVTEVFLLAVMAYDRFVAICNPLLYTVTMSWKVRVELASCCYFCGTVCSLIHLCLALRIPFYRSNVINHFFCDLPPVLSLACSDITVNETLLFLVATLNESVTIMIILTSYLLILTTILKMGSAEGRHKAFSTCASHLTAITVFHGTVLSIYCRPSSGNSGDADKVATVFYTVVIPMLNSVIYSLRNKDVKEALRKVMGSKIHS
A further test concerns the target OR5L2 (Homo sapiens) (UniProt Q8NGL0). A digest of the protocol:
as §1

In a further test the target is OR5M1 (Homo sapiens) (UniProt Q8NGP8). A digest of the protocol:
as §1

Chain of OR5K2 (Homo sapiens) (Q8NHB8 whole entry): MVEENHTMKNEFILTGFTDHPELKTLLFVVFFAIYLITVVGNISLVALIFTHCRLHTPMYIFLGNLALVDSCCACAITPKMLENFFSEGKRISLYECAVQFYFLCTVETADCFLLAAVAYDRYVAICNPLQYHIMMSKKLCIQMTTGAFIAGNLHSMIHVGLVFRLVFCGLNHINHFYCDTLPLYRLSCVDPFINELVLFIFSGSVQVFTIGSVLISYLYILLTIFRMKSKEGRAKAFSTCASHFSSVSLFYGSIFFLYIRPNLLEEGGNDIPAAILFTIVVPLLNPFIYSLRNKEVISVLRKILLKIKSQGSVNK
Chain of OR5J2 (Homo sapiens) (Q8NH18 whole entry): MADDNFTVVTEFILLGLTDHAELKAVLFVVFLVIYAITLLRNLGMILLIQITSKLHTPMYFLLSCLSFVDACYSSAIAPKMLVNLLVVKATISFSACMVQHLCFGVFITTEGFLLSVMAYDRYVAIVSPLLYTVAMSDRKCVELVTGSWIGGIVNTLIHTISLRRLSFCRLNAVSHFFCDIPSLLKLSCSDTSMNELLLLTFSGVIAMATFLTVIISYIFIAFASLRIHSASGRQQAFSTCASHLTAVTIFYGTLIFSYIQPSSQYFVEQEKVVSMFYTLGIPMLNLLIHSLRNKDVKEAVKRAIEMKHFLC
Chain of OR5K3 (Homo sapiens) (A6NET4 whole entry): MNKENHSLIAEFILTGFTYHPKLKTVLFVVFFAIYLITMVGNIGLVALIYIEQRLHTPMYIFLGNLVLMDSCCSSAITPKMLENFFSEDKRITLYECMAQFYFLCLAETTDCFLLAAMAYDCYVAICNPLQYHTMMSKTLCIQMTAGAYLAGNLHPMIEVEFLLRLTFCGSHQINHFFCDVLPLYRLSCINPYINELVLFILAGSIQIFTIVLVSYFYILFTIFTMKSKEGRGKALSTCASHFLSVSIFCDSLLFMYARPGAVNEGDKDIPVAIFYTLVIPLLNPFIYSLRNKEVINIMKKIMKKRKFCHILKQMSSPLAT
Chain of OR5K4 (Homo sapiens) (A6NMS3 whole entry): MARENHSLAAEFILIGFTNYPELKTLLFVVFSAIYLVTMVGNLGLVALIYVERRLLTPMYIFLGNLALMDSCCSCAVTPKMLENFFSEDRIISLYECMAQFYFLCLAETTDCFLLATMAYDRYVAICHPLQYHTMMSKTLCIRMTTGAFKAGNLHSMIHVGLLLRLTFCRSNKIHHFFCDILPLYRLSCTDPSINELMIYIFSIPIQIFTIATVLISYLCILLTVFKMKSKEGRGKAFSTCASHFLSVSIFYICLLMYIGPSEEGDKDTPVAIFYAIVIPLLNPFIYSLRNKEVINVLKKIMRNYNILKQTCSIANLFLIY
Chain of OR5M1 (Homo sapiens) (Q8NGP8 whole entry): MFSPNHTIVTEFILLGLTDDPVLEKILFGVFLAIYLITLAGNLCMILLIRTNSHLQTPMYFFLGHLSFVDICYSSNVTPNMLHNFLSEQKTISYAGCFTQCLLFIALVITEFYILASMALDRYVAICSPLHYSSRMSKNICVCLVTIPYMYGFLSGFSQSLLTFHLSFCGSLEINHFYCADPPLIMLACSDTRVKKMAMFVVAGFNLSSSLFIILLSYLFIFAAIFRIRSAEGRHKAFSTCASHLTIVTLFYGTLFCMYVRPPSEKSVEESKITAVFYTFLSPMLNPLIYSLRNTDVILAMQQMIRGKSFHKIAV
Chain of OR5I1 (Homo sapiens) (Q13606 whole entry): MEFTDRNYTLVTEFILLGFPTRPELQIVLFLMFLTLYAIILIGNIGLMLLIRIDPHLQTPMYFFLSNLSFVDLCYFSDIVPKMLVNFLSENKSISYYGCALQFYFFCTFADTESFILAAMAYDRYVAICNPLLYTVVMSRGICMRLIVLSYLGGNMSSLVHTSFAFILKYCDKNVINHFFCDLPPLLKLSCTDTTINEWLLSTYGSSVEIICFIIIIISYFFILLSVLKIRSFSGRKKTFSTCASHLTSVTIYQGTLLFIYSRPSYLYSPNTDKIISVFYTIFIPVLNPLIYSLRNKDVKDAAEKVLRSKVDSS
Chain of OR5L2 (Homo sapiens) (Q8NGL0 whole entry): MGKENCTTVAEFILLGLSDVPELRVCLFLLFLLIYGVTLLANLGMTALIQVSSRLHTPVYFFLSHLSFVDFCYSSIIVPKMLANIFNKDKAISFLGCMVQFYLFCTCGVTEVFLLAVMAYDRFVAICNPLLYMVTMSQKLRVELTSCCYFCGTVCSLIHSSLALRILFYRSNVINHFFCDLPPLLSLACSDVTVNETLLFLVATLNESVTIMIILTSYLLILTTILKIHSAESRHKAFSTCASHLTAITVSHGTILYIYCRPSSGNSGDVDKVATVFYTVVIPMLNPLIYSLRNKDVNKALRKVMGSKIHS
Chain of OR5K2 L197M (as listed by the source, stated change not applied): as the sequence (Q8NHB8 whole entry) above, with L197M counted along it

On to `COc1ccc(C=O)cc1`, for which, in the test with OR5K1 (Homo sapiens), the “odorant receptor agonist call” value was “inactive”.

Consider `Cc1ccccc1O`, for which the “odorant receptor agonist call” value in the test with OR5K1 (Homo sapiens) was “inactive”.

`Cc1ccc(O)c(C)c1`: in the test with OR5K1 (Homo sapiens), the “odorant receptor agonist call” value was “inactive”.

For the molecule `C=CCSSCC=C`, the “odorant receptor agonist call” value with OR5K1 (Homo sapiens) is “inactive”.

`C=CCOC(=O)Cc1ccccc1`: the “odorant receptor agonist call” value with OR5I1 (Homo sapiens), with OR5J2 (Homo sapiens), with OR5K1 (Homo sapiens), with OR5K2 (Homo sapiens), in the test with OR5K2 L197M and with OR5K3 (Homo sapiens) was “inactive” in each case. The “odorant receptor agonist call” value with OR5K4 (Homo sapiens), in the test with OR5L1 (Homo sapiens), with OR5L2 (Homo sapiens) and with OR5M1 (Homo sapiens) was “inactive” in each case.

On to `CSSC`, for which the “odorant receptor agonist call” value with OR5K1 (Homo sapiens) was “inactive”.

As to `C=CCc1ccc(OC)cc1`, the “odorant receptor agonist call” value with OR5K1 (Homo sapiens) was “inactive”.

For `O=Cc1ccc2c(c1)OCO2`, in the test with OR5K1 (Homo sapiens), the “odorant receptor agonist call” value is “inactive”.

Turning to `NCC(=O)c1ccccc1`, the “odorant receptor agonist call” value in the test with OR5K1 (Homo sapiens) was “inactive”.

With `CCOC(=O)Cc1ccccc1`, the “odorant receptor agonist call” value with OR5K1 (Homo sapiens) was “inactive”.

Take `Cc1c([N+](=O)[O-])c(C)c([N+](=O)[O-])c(C(C)(C)C)c1[N+](=O)[O-]`: the “odorant receptor agonist call” value with OR5I1 (Homo sapiens), in the test with OR5J2 (Homo sapiens), in the test with OR5K2 (Homo sapiens), in the test with OR5K3 (Homo sapiens), with OR5K4 (Homo sapiens) and in the test with OR5L1 (Homo sapiens) was “inactive” throughout. For the same molecule, the “odorant receptor agonist call” value in the test with OR5M1 (Homo sapiens) is “inactive”.

For `SCc1ccco1`, the “odorant receptor agonist call” value in the test with OR5K1 (Homo sapiens) is “inactive”.
